Assay results taken from ChEMBL document CHEMBL1122241, “A simplified high-pressure liquid chromatography method for determining lipophilicity for structure-activity relationships” (J Med Chem, 1983).

Experiments:
Oryctolagus cuniculus = species on record: Oryctolagus cuniculus; assay: Negative log of minimum effective dose (moles per kilogram) in rabbits (hypnotic); format: functional
[1] = Compound is evaluated for […] log k; format: physicochemical; settings: octanol/water
Outline: (§1)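 Log k' was measured by reverse-phase HPLC on dry-packed deactivated C18/Corasil columns (10 and 50 cm, 2-mm i.d.) at 22 °C, flow 1 mL/min, with UV detection at 254 nm. The mobile phase was methanol-modified aqueous phosphate buffer at μ 0.15. Void time came from methanol injection, and k' = (tr − t0)/t0.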

[2] = Negative log of molar concentration (-log ED50) required to reduce cell division by 50% in Arbacia egg; format: functional
[3] = (§2) pKa value is evaluated; format: physicochemical
Rattus norvegicus = species on record: Rattus norvegicus; format: functional
[4] = ACompound is evaluated for […] log k; format: physicochemical; settings: octanol/water
Outline: as §1, with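 “0.15. Calculated pH was 7.45 for sulfonamides and 7.31 for barbiturates.” for “0.15.”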

[5] = A pKa value is evaluated; format: physicochemical
[6] = as §2; format: physicochemical; remark: listed apart in the source
Outline: (§3)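 Determined in-house by computer-controlled spectrophotometric titration (absorbance vs. pH) of each sulfonamide. Samples were in buffered aqueous solution of HCl/HOAc/Mops/glycine, 0.0005 N each. A manual wavelength scan of each compound set the wavelength at which its titration was run.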

[7] = pKa value is evaluated; activity is unretained; format: physicochemical; outline: as §3
Escherichia coli [8] = assay: Minimum inhibitory concentration (bacteriostatic) against Escherichia coli at pH 7.2 (Sauterne''s medium); format: functional
Escherichia coli [9] = assay: Minimum inhibitory concentration (bacteriostatic) against Escherichia coli at pH 7.4; format: functional
[10] = Negative log of Langmuir's alpha constant (-log alpha), which is inversely proportional to the effective binding constant (protein binding); format: ADME

Row | Compound | -Log C (Oryctolagus cuniculus) | Log K [1] | -Log ED50 [2] | pKa [3] | -Log C (Escherichia coli [8]) | -Log C (Escherichia coli [9]) | -Log alpha [10] | also measured
1 | C=CCC1(CC=C)C(=O)NC(=O)NC1=O [ALLOBARBITAL] | 3.54 | 0.6 | 1.79 | – | – | – | – | –
2 | CCC1(CCC(C)C)C(=O)NC(=O)NC1=O [AMOBARBITAL] | – | 1.33 | 2.82 | – | – | – | – | –
3 | C=CCC1(C(C)C)C(=O)NC(=O)NC1=O [APROBARBITAL] | 3.6 | 0.75 | 2.01 | 7.73 | – | – | – | -Log C (Rattus norvegicus): 2.41
4 | CCC1(CC)C(=O)NC(=O)NC1=O [BARBITAL] | 3.09 | 0.16 | 1.49 | 7.75 | – | – | – | -Log C (Rattus norvegicus): 1.32
5 | CCC(C)C1(CC)C(=O)NC(=O)NC1=O (stereo not drawn) [BUTABARBITAL] | 3.63 | – | – | – | – | – | – | Log K [4]: 0.95; pKa [5]: 7.89
6 | C=CCC1(CC(C)C)C(=O)NC(=O)NC1=O [BUTALBITAL] | 3.63 | 1.01 | – | 7.54 | – | – | – | -Log C (Rattus norvegicus): 2.8
7 | CCC1(C2=CCCCC2)C(=O)NC(=O)NC1=O [CYCLOBARBITAL] | – | 0.91 | 2.24 | 7.36 | – | – | – | –
8 | CN1C(=O)NC(=O)C(C)(C2=CCCCC2)C1=O (stereo not drawn) [HEXOBARBITAL] | 4.37 | 1.13 | – | – | – | – | – | pKa [5]: 7.36
9 | CCC1(CC)C(=O)NC(=O)N(C)C1=O [METHARBITAL] | 3.12 | 0.71 | – | – | – | – | – | –
10 | C=CCC1(C(C)C#CCC)C(=O)NC(=O)N(C)C1=O (stereo not drawn) [METHOHEXITAL] | 4.74 | 1.96 | – | 4.74 | – | – | – | –
11 | CCCC(C)C1(CC)C(=O)NC(=O)NC1=O (stereo not drawn) [PENTOBARBITAL] | 4.05 | 1.32 | 2.92 | 8.02 | – | – | – | -Log C (Rattus norvegicus): 3.07
12 | CCC1(c2ccccc2)C(=O)NC(=O)NC1=O [PHENOBARBITAL] | 3.32 | 0.56 | 2.02 | 7.26 | – | – | – | -Log C (Rattus norvegicus): 1.88
13 | C=CCC1(C(C)CCC)C(=O)NC(=O)NC1=O (stereo not drawn) [SECOBARBITAL] | 4.2 | 1.52 | 3.62 | 7.92 | – | – | – | -Log C (Rattus norvegicus): 3.19
14 | CC(=O)NS(=O)(=O)c1ccc(N)cc1 [SULFACETAMIDE] | – | – | – | – | -0.52 | 3.248 | -3.15 | pKa [6]: 5.78; Log K [7]: activity is unretained
15 | Nc1ccc(S(=O)(=O)Nc2ncccn2)cc1 [SULFADIAZINE] | – | 0.223 | – | – | -0.08 | 4.337 | -2.99 | –
16 | [H]/N=C(/N)NS(=O)(=O)c1ccc(N)cc1 [SULFAGUANIDINE] | – | -0.00612 | – | 12 | 1.81 | – | – | –
17 | Cc1ccnc(NS(=O)(=O)c2ccc(N)cc2)n1 [SULFAMERAZINE] | – | 0.829 | – | 6.98 | 0.06 | 4.469 | -2.23 | –
18 | Cc1cc(C)nc(NS(=O)(=O)c2ccc(N)cc2)n1 [SULFAMETHAZINE] | – | 1.49 | – | 7.7 | 0.11 | – | -2.28 | –
19 | Cc1cc(NS(=O)(=O)c2ccc(N)cc2)no1 [SULFAMETHOXAZOLE] | – | – | – | – | 0.06 | 4.634 | -2.51 | –
20 | COc1ccc(NS(=O)(=O)c2ccc(N)cc2)nn1 [SULFAMETHOXYPYRIDAZINE] | – | 1.35 | – | 7.2 | 0 | 4.57 | -1.75 | –
21 | Nc1ccc(S(N)(=O)=O)cc1 [SULFANILAMIDE] | – | – | – | – | -2.11 | 2.824 | -2.98 | –
22 | Nc1ccc(S(=O)(=O)Nc2nccs2)cc1 [SULFATHIAZOLE] | – | 0.887 | – | 7.25 | -0.18 | 4.597 | -2.45 | –
23 | Cc1noc(NS(=O)(=O)c2ccc(N)cc2)c1C [SULFISOXAZOLE] | – | 0.762 | – | – | -0.45 | 4.56 | -1.73 | –
24 | C=CCC1(C(C)CCC)C(=O)NC(=S)NC1=O (stereo not drawn) [THIAMYLAL] | 4.15 | 1.72 | – | – | – | – | – | –
25 | CCCC(C)C1(CC)C(=O)NC(=S)NC1=O (stereo not drawn) [THIOPENTAL] | 3.98 | 1.52 | – | – | – | – | – | –
